# In the library only some 2% were active in any assay of this set; here they are far more common.
# Xi reactivation = activators of X-chromosome reactivation in mouse fibroblasts; XiGFP mouse fibroblasts, % GFP-positive cells imaging, 3 d; cells co-treated with 5-aza-dC sensitizer; scaled so ellipticine positive control = 100%; 360,000 tested, 0.055% active; activation, % at 7.58 µM;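 active = mean normalized replicate activation at least 10% and every replicate at or above 10%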;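 note: 0% = median of on-plate neutral control wells and 100% = ellipticine 6 µM median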
#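 Material: XiGFP fibroblasts, SV40-immortalized; Buffer or medium: DMEM containing 5-aza-dC; Compound dosing: single point; Times: 3 days compound exposure.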
# sPLA2-III inh = Inhibits HGIII-sPLA2 liposome hydrolysis, primary screen. Q9NZ20. QFRET BODIPY PC-A2 liposome hydrolysis, fluorescence. inhibition, % at 12.2 µM. 370,000 tested, 0.56% active. AID 743126;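 active = inhibition above mean plus 3 SD of compounds lying within the high and low control bounds, cut at about 19% in these data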;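 note: 0% = median of test compound wells and 100% = no enzyme DMSO wells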
# NSD2 HMT inh = inhibitors of human histone methyltransferase NSD2; O96028; NSD2 peptide methylation, AlphaScreen, 120 min; inhibition, % at 12.5 µM; 310,000 tested, 0.54% active; in the data active = inhibition above about 50%
# SR-BI DiI inh = inhibitors of mouse SR-BI mediated HDL lipid uptake | inhibition, % at 12.5 µM | ldlA[mSR-BI] CHO cells, DiI-HDL uptake fluorescence, 3 h | Q61009 | 320,000 tested, 0.96% active;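 active = mean replicate inhibition of at least 70% and a set share of replicates each scoring 70 or more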;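 note: 0% = median of neutral control wells and 100% = median of positive control wells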
# ARNT TACC3 PPI = disruptors of human ARNT/TACC3 interaction; inhibition, % at 9.99 µM; AlphaScreen His-ARNT PAS-B/GST-TACC3 binding, luminescence; TACC3 fragment carries E629A point mutation; AID 623870; 390,000 tested, 0.66% active;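 active = mean inhibition of replicates at least 50% and at least half of replicates each reaching 50%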;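 note: 0% = complete ARNT plus TACC3 wells and 100% = ARNT alone without TACC3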
# SR-BI DiI-HDL act = SR-BI HDL lipid transfer activation | AID 504775 | 320,000 tested, 0.096% active | activation, % at 12.5 µM | CHO ldlA[mSR-BI] cells, DiI-HDL uptake fluorescence, 3 h; 100 = double the neutral-control signal;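 active = mean replicate activation of at least 60% and every replicate at or above 60%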;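 note: 0% = median plate neutral-control signal and 100% = twice that signal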
#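 System: LDL receptor-deficient CHO ldlA cells overexpressing murine SR-BI | Timing: 3 h uptake period with compound, 37 °C | Medium: HEPES-buffered (25 mM, pH 7.4) F12 plus 0.5% BSA | Dosing: Single-point compound dose | Signal: Bottom-read fluorescence, 550/595 nm | Read-out: Retained DiI signal reflecting DiI-HDL uptake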
# sPLA2 confirm = human GIII-sPLA2 inhibition, confirmation; recombinant hGIII-sPLA2, BODIPY PC-A2 QFRET fluorescence; shares compounds with sPLA2-III inh; AID 743280; 2,000 tested, 34% active; inhibition, % at 12.2 µM;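 active = mean inhibition across triplicates above the hit cutoff set in the earlier primary screen, cut at about 19% in these data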;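 note: 0% = enzyme with DMSO and 100% = DMSO wells lacking enzyme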
# 535nm interf = 535nm fluorescence interference, HGIII-sPLA2 counter-screen; 2,000 tested, 8.5% active; shares compounds with sPLA2-III inh; BODIPY FL product fluorescence interference, QFRET; inhibition, % at 12.2 µM;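 active = average inhibition above the solvent-only control mean plus 3 SD, cut at about 6% in these data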;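 note: 0% = DMSO with substrate plus product and 100% = DMSO with substrate alone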
# 535nm interf DR = 535nm optical interference dose response, HGIII-sPLA2 counter-screen | shares compounds with sPLA2-III inh | BODIPY FL product fluorescence interference, cell-free | IC50, µM | 240 tested, under 10 active;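 active = IC50 at or below 10 µM; inactive = IC50 above 10 µM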
# Numbers without * were called inactive; ? = inconclusive; . = not tested or not shown.
SMILES,Xi reactivation,sPLA2-III inh,NSD2 HMT inh,SR-BI DiI inh,ARNT TACC3 PPI,SR-BI DiI-HDL act,sPLA2 confirm,535nm interf,others
O=C(NCCc1nc2ccccc2[nH]1)c1ccc(Br)o1,0.1,-1.0,0.8,-16.8,-1.6,16.8,.,.,
Cc1ccc2c(c1)C(=O)C(=O)N2Cc1ccc(C(F)(F)F)cc1,0.0,30.2*,.,16.9,-2.8,-16.9,26.5*,2.8,
CC(C)NC(=O)N1[C@H](CO)[C@@H](c2ccc(C#CC3CCCC3)cc2)[C@@H]1C#N,0.0,.,.,.,0.0,.,.,.,
Cc1cc(N2CCN(C)CC2)nc2ccc(NC(=S)NCCCN3CCc4ccccc4C3)cc12,2.9,5.5,.,.,20.5,.,.,.,
CCN(CC)CC(=O)Nc1cc(N(C)C)nc2ccccc12,0.0,19.5*,-2.9,11.0,26.1,-11.0,10.7,-10.2,
COc1ccc2c3c(n(C)c2c1)[C@@H](CO)N(CC1CCCC1)CC31CN(C(=O)Nc2ccccc2)C1,0.0,.,.,.,.,.,.,.,
Cc1ccc(CS(=O)(=O)CCC(=O)NCCCOC(C)C)cc1,.,3.1,3.2,-16.0,-2.2,16.0,.,.,
CCCCNC(=S)NNC(=O)c1sccc1C,.,.,1.8,-4.4,25.5,4.4,.,.,
Cc1[nH]nc2c1C(c1ccc(OC(=O)c3ccco3)cc1)C(C#N)=C(N)O2 (configuration not stated),.,-0.2,-0.5,1.5,8.7,-1.5,.,.,
O=C(NC1CCCCN(Cc2cccc(Cl)c2)C1=O)c1cccc(F)c1 (configuration not stated),.,7.9,.,.,.,.,.,.,
COc1ccc(C2CC(=O)Nc3cc(OC)c(OC)cc32)cc1 (configuration not stated),0.0,20.9*,18.0,.,.,.,1.3,-4.1,
Cc1occc1C(=O)N/N=C/c1c[nH]c2ccccc12,.,.,4.8,-16.7,-9.2,16.7,.,.,
O=C(NNC(=S)NC(=O)c1cccc([N+](=O)[O-])c1)c1ccc(O)cc1,0.0,16.5,0.4,7.3,16.5,-7.3,.,.,
Cc1ccccc1NC(=O)c1ccc(CN2CC(=O)N3CCCCC3C2=O)cc1 (configuration not stated),0.4,19.4*,.,-9.8,-0.3,9.8,-3.6,-3.3,
COC(=O)C1=NN(C(=O)c2ccccc2)C(O)(c2ccc([N+](=O)[O-])cc2)C1 (configuration not stated),0.0,33.3*,11.3,25.7,3.5,-25.7,56.6*,16.9*,
CC(=NNC(=S)Nc1cccc(Cl)c1)c1ccccn1,?,20.1*,.,29.7,59.8*,-29.7,38.5*,3.7,
Cc1ccc(-c2ccc([C@H]3[C@@H](CO)N4CCCCN(C(=O)c5ccncc5)C[C@H]34)cc2)cc1,0.1,.,.,.,8.0,.,.,.,
C=CCN=c1scc(-c2ccco2)n1/N=C/c1ccc(O)c(O)c1O,0.4,23.9*,16.5,.,49.3*,.,37.4*,-1.4,535nm interf DR=>122
CCn1c(=O)c2ccccc2n(CC(=O)NCCC2=CCCCC2)c1=O,0.4,0.4,-3.3,.,-49.5,.,.,.,
Cn1c(CSCc2ccccc2)n[nH]c1=S,0.0,31.7*,1.4,5.0,-4.4,-5.0,7.0,-0.3,
Cc1ccc(S(=O)(=O)NCC(C)n2cncn2)cc1C (configuration not stated),0.0,19.9*,-2.3,-8.9,-39.2,8.9,-3.1,1.2,
CCCCC(=O)Nc1ccc(C(=O)NNC(=S)NC(=O)c2ccccc2[N+](=O)[O-])cc1,-0.2,23.3*,-0.8,-8.2,10.2,8.2,20.9*,-3.8,
CC(=O)Nc1ccc2c(O)cc(S(=O)(=O)O)cc2c1,0.1,0.2,9.9,-3.0,-12.3,3.0,.,.,
O=C(/C=C/c1ccccc1)NC(=S)NNC(=O)c1cccnc1,.,9.0,2.0,-18.0,28.9,18.0,.,.,
CC(=O)Nc1ccc(NC(=O)Nc2ccc3c(c2)N(C)C(=O)CS3)cc1,0.7,-7.9,1.0,1.3,.,-1.3,.,.,
SMILES,Xi reactivation,sPLA2-III inh,NSD2 HMT inh,SR-BI DiI inh,ARNT TACC3 PPI,SR-BI DiI-HDL act,sPLA2 confirm,535nm interf,others
O=C(c1ccc(F)cc1)N1CC(=O)N2[C@@H](CO)[C@H](c3ccc(/C=C/c4ccccc4)cc3)[C@@H]2C1,0.2,.,.,.,.,.,.,.,
O=C1C(=O)N(Cc2ccc(-c3ccccc3)cc2)c2ccc(OC(F)(F)F)cc21,.,26.1*,-1.7,.,.,.,33.8*,0.8,535nm interf DR=>122
CCCCn1c(N)c(N(C)C(=O)c2cccc(-n3cnnn3)c2)c(=O)[nH]c1=O,0.1,0.3,2.8,-25.0,-7.1,25.0,.,.,
CSc1cccc(NC(N)=S)c1,0.0,19.7*,24.3,1.2,-6.4,-1.2,18.1,-6.8,
COC(=O)c1cnc(Nc2nc(C(N)Cc3ccc(Cl)cc3)cs2)nc1C(F)(F)F (configuration not stated),0.0,27.0*,2.6,.,.,.,7.6,-5.4,
CC(=O)OC[C@H]1O[C@@H](Sc2cccc3cccnc23)[C@H](OC(C)=O)[C@@H](OC(C)=O)[C@@H]1OC(C)=O,.,-4.7,-3.2,-0.3,10.4,0.3,.,.,
O=C1C(=O)N(Cc2ccc(-c3ccc(Cl)nc3)cc2)c2ccc(OC(F)(F)F)cc21,.,25.2*,-2.1,.,.,.,32.1*,-2.2,535nm interf DR=>122
CN1/C(=C/C(=S)NC(=O)C2(C)CC2(Cl)Cl)C(C)(C)c2ccccc21 (configuration not stated),0.0,27.3*,17.4,46.8,47.8*,-46.8,7.6,2.5,
O=C(COC(=O)Cc1n[nH]c(=O)c2ccccc12)Nc1ncc(Cl)cc1Cl,0.0,-4.0,-0.5,-11.2,-1.6,11.2,.,.,
CCN(CC)c1ccc(NC(=O)c2ccc3c(c2)OCO3)cc1,0.0,19.6*,18.7,16.9,25.1,-16.9,18.6,-3.9,
Nc1c(NCc2ccccc2)c(=O)[nH]c(=O)n1Cc1ccccc1,.,.,.,-20.5,17.4,20.5,.,.,
O=C(c1ccccc1NS(=O)(=O)c1ccc(Br)s1)N1CCOCC1,.,-10.5,-0.5,-8.9,.,8.9,.,.,
Cc1nn(CC(=O)Nc2ccc(Cl)cn2)c(C)c1Br,0.5,19.7*,0.5,1.1,-10.0,-1.1,8.0,-4.3,
CC(C)C1Nc2c(O)cc(Cl)c([N+](=O)[O-])c2C2C=CCC21 (configuration not stated),-0.1,19.5*,26.4,-5.8,0.6,5.8,13.4,10.4*,
